The results in this text go back to paper PMC11607387 (Nature Communications, 2024).

One series has as its system RAW264.7 cells. Nature of the series: MTT cytotoxicity on RAW264.7 cells. The series is classed as cell-based. The conditions noted are these: for cytotoxicity in RAW 264.7 cells: without laser. The essentials:
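RAW264.7 cells seeded at 5 × 10^3/well, grown 24 h, then exposed to preparations across a concentration series. After 4 h, only the laser groups were irradiated (650 nm); all cells were incubated a further 20 h, and viability was read by MTT.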

A further series concerns the target T1, human MMP-2 (Homo sapiens, UniProt P08253).
T1 sequence (P08253 110-660): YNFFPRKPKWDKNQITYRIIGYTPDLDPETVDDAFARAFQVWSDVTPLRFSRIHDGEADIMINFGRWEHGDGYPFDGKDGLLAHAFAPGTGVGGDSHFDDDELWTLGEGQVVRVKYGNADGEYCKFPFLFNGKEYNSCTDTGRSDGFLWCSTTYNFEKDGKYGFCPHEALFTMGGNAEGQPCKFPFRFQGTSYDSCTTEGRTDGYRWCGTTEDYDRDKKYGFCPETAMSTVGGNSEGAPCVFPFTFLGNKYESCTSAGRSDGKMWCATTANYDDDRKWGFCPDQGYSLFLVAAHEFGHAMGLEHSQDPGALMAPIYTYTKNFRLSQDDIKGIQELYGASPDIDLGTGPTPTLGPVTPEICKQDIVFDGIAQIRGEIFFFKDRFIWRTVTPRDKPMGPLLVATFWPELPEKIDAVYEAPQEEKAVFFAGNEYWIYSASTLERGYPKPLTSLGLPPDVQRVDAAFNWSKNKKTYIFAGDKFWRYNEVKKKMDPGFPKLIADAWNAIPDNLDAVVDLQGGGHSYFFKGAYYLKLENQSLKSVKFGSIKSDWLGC
The experiment in a line: MMP-2 responsiveness. It is filed as biochemical. The conditions noted are these: human MMP-2, 4 and 24 h, 37 °C, MALDI-TOF-MS.

In series [1] the test system is 4T1 cells. The experiment in a line: Cellular uptake by flow cytometry and fluorescence microscopy. The series is classed as cell-based, murine. The following applies: flow cytometry, Ce6 5 μg/mL. The method, boiled down: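 4T1 cells (1 × 10^5/well) grown to 80% confluency, exposed to formulations in serum-free 1640 medium at equal Ce6 (5 μg/mL) for 1, 4 or 12 h, then analysed by flow cytometry (n = 3). For microscopy, cells (2 × 10^5/well) on coverslips grown 36 h to 60% confluency, treated likewise, washed with cold PBS, fixed, DAPI-stained (1 μg/ml, 5 min) and imaged.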
For orientation: Flow cytometry measures light scatter and fluorescence of single cells or particles in a stream.

The nature of series [2]: DLS size, PDI and zeta potential of nanoparticles. It is filed as physicochemical. The following applies: without dBET6.
In series [3] the test system is BALB/c nude mice bearing primary tumors of breast cancer. The experiment in a line: Biodistribution after intravenous injection. The series is classed as in vivo. The conditions noted are these: 24 h post intravenous injection, ex vivo. The method, boiled down:
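Tumour-bearing BALB/c nude mice, tumours about 200 mm3 roughly 14 days after cell injection, randomised into four groups (n = 4). Ce6-labelled formulations were given intravenously and imaged on IVIS at 1, 2, 4, 8, 12 and 24 h. At 24 h animals were sacrificed; tumours and major organs were imaged ex vivo, fluorescence semi-quantified, then fixed and frozen-sectioned for imaging.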

Series [4] deals with BALB/c nude mice bearing breast cancer. The experiment in a line: Tumor retention after intra-tumoral injection. The series is classed as in vivo. The conditions noted are these: 48 h post intra-tumoral injection, ex vivo. The essentials:
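Breast-tumour-bearing BALB/c nude mice received formulations intratumorally. IVIS fluorescence imaging at 5 min and 4, 8, 12, 24, 36 and 48 h post-injection. Tumours and major organs were imaged ex vivo, then fixed, dehydrated and frozen-sectioned for fluorescence imaging.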

Series [5] relates to 4T1 cells. Nature of the series: Wound healing assay. The following applies: 24 h, cell motility = 1 - wound area at 24 h/wound area at 0 h. The series is classed as cell-based, murine. The method, boiled down:
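4T1 monolayers in 12-well plates at 80% confluency were scratched with a 10 μL tip and washed three times with cold PBS, then treated with formulations. Laser groups were irradiated after 4 h. At 24 h, cells were fixed, stained with 0.1% crystal violet, and the scratched area imaged by inverted microscope.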

For series [6], the system named is mice bearing 4T1-Luc brain-metastatic tumor. Nature of the series: Brain accumulation in brain-metastasis model. The following applies: ex vivo, 8 h post intravenous injection. The method, boiled down: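 Brain-metastasis model: 4T1-Luc cells (5 × 10^3) implanted stereotactically into right hippocampus. After 10 days, grouped by bioluminescence intensity (n = 4). Formulations given intravenously; IVIS fluorescence imaging at 1, 2, 4 and 8 h. At 8 h, mice sacrificed; brains and major organs imaged ex vivo for fluorescence.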

`Cc1sc2c(c1C)C(c1ccc(Cl)cc1)=N[C@@H](CC(=O)NCCCCCCCCNC(=O)COc1cccc3c1C(=O)N(C1CCC(=O)NC1=O)C3=O)c1nnc(C)n1-2` (stereo partly shown) [dBET6, reference compound]: in the series on RAW264.7 cells (dBET6 0.25 μg/mL), the “influence on cell viability of RAW264.7 cells” value was “no influence on cell viability”.
For Ce6-FFRFKGPGLLAGC-PEG-DSPE [CFPD], at human MMP-2, the “molecular mass change after incubation with MMP-2” value was “no significant change in molecular mass”. For the same compound, the “fluorescence signal relative to free Ce6 (cellular uptake)” value (shortened to “fluorescence signal relative to free Ce6”) with 4T1 cells [1] (1 h) was found to be 5.71 fold; with 4T1 cells [1] (4 h), 3.73 fold; in the series on 4T1 cells [1] (12 h), 3.10 fold. Also, the “cytotoxicity in RAW 264.7 cells” value with RAW264.7 cells is “negligible cytotoxicity”. Moreover, in series [2], the “size of self-assembled nanoparticles” value is reported as “around 90 nm”.
As for Ce6-PEG3400-DSPE [CPD], the “cytotoxicity in RAW 264.7 cells” value in the series with RAW264.7 cells is “negligible cytotoxicity”. Besides, in series [2], the “size of self-assembled nanoparticles” value is “around 90 nm”.
Ce6-FFRFKGPLGLAGC-PEG-DSPE [CFMPD]: in series [3], the “tumor fluorescent signal, fold higher than CFPD” value turned out to be 1.22 fold and the “tumor fluorescent signal, fold higher than CPD” value stood at 1.71 fold. Further, the “molecular mass change after incubation with MMP-2” value on human MMP-2 is on record as “distinct new peaks belonging to the post-enzymatic fragmentation”. Also, the “tumor fluorescence intensity, fold stronger than CFPD” value in series [4] worked out at 1.72 fold. Also, the “cell mobility (wound healing)” value with 4T1 cells [5] is 37.0%. In the series with 4T1 cells [1] (1 h), the “fluorescence signal relative to free Ce6” value is given as 6.53 fold. Further, the “fluorescence signal relative to free Ce6” value with 4T1 cells [1] (4 h) amounted to 4.13 fold. For the same compound, the “fluorescence signal relative to free Ce6” value in the series with 4T1 cells [1] (12 h) amounted to 3.64 fold. Further, the “cytotoxicity in RAW 264.7 cells” value in the series on RAW264.7 cells is “negligible cytotoxicity”. Also, in series [6], the “brain fluorescence, fold stronger than CFPD” value is 1.46 fold; the “brain fluorescence, fold stronger than CPD” value amounted to 2.04 fold; the “brain fluorescence, fold stronger than Ce6” value is 2.43 fold. Further, in series [2], the “size of self-assembled nanoparticles” value is recorded as “around 90 nm”.
